L major viab: reduces viability of Leishmania major promastigotes; 200,000 compounds, 9% hits; inhibition, % at 10 µM; AID 1063; resazurin fluorescence viability;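 further: promastigotes grown with compound for 44 hours at 28 °C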
Rad51 HR inh: Rad51 (human) homologous recombination inhibition | hRad51 DNA strand exchange, fluorescence dequenching | inhibition, % at 10 µM | 200,000 compounds, 0.085% hits;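 active means inhibition above 40% at the single screening dose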;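 further: 0% = DMSO control wells and 100% = blanks with heterologous ssDNA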
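Material: human Rad51–ssDNA filaments; Probe or stimulus: labelled 47-mer dsDNA for strand exchange; Doses: single 10 µM dose; Incubation: 37 °C 15-min filament assembly, 30-min compound preincubation, 15-min exchange; Technique: FRET fluorescence dequenching, excitation 485 nm, emission 520 nm; Measure: Fluorescence-based percent inhibition, control- and blank-normalised; Benchmarks: plate control and blank wells.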
CHOP inh: blocks CHOP induction under ER stress; inhibition, % at 10 µM; CHO-K1 CHOP-promoter luciferase, tunicamycin-induced, 15-18 h; 220,000 compounds, 3.8% hits; AID 2732;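 active means compounds that reduced the stress-induced luciferase reporter signal by more than about 70% of percent inhibition, limit read from the data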;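 further: 0% = tunicamycin plus vehicle and 100% = wells without tunicamycin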
PKD1 inh: PKD1 (human) kinase inhibition; PKD1 kinase fluorescence polarization assay; inhibition, % (no concentration beside the values); 200,000 compounds, 0.056% hits; AID 797
Arbovirus anti: antivirals against arbovirus infection; arbovirus infection cell-based antiviral screen; inhibition, % at 10 µM; 200,000 compounds, 0.37% hits; in the data active means inhibition above about 30%
Wee1 degr inh: blocks degradation of human Wee1 kinase; P30291; HeLa Luc-Wee1K328M stability, luciferase luminescence; 100% = proteasome inhibitor MG132 effect; reporter increase, % at 5 µM; 220,000 compounds, 1.2% hits;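 active means activation above the mean of all tested compounds plus 3 SD, set per screening run, cut at about 8.8% in these data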;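 further: cells exposed to compound for 20 h before luminescence read; 0% = DMSO alone and 100% = MG132 at 30 µM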
* marks the source's active call; other numbers are inactive results; / = no result given. Sampled rows, rich in hits. Any-hit rate of the full collection: about 12%. Unless noted, no stated cut-off is given here; in the data, active means inhibition above about 50%; inactive means the rest.

SMILES	L major viab	Rad51 HR inh	CHOP inh	PKD1 inh	Arbovirus anti	Wee1 degr inh
Cc1cc(C)c2oc(C(=O)Nc3ccc(S(=O)(=O)N4CCC(C)CC4)cc3)cc(=O)c2c1	87.1*	0.4	42.0	-4.8	-4.2	4.9
COc1ccc(CCC(=O)Nc2ccc(C)c([N+](=O)[O-])c2)cc1	-0.3	0.3	22.1	-5.6	-5.0	-2.8
OC(COc1ccc2c(c1)CCC2)Cn1cnc2ccccc21 (configuration not stated)	6.3	127.5*	48.9	1.1	12.5	0.3
NC(=O)c1cc([N+](=O)[O-])ccc1NCCN1C(=O)c2ccccc2C1=O	-2.8	-20.1	12.0	7.0	2.5	0.4
C[N+](C)(C)CCC(=O)c1cccc2ccccc12	/	/	4.8	/	/	/
Cc1ccc(CC2CC(=O)N(c3cc(Cl)ccn3)C2=O)cc1 (configuration not stated)	/	-8.6	3.3	/	/	-1.4
Cc1ccc(N2C(=O)C3CC(c4ccccc4)=C4C5C=CC(C6C(=O)N(c7ccc(C)cc7)C(=O)C56)C4C3C2=O)cc1 (configuration not stated)	97.7*	7.2	39.5	-5.2	33.0*	-3.5
CSCCC(NC(=O)COc1ccccc1)C(=O)O (configuration not stated)	-4.3	0.1	-12.4	-4.2	-0.8	-0.7
COc1cc(/C=C/C(=O)c2cccc([N+](=O)[O-])c2)cc(OC)c1OC	100.4*	6.3	-1.0	-5.9	-36.6	0.0
Cc1nn(-c2ccccc2)c2sc(C(=O)N3CCc4ccccc4C3)cc12	-2.0	-4.4	2.9	2.2	-1.5	-0.3
CCCOc1ncnc2c1[nH]c1ccccc12	47.0	/	71.8*	5.4	9.4	2.2
CC(=O)C(/C=N/c1cc(-c2ccc(C)cc2)nn1-c1ccccc1)=C(\C)O	63.5*	2.2	-8.5	3.1	1.6	-1.2
Cc1ccc(C(=O)N/C(=C/c2ccc(F)cc2)C(=O)NCc2ccncc2)cc1	-3.9	/	-20.9	-7.4	-2.5	2.5
CC1CCN(C(=O)C2CCN(S(=O)(=O)c3cc(Cl)ccc3Cl)CC2)CC1	/	22.3	-5.1	/	/	1.8
CCOC(=O)Cn1nc(-c2ccc(Cl)cc2)cc1N	54.7*	6.2	8.9	-1.6	0.7	1.4
CCc1ccc(NC(=O)C2(c3ccccc3)CC2(Cl)Cl)cc1 (configuration not stated)	95.7*	-3.3	64.8	-12.2	-30.3	1.0
Cc1c(NC(=O)CSc2nccn2C)c(=O)n(-c2ccccc2)n1C	-1.4	9.9	37.8	-9.2	0.3	-1.0
O=C(O)C1CCCCC1C(=O)NCc1ccccc1 (configuration not stated)	32.7	-0.5	-3.2	-6.7	-3.0	0.3
O=C(NC(=S)NCCO)c1sc2ccccc2c1Cl	63.4*	35.8	-17.5	-1.0	-2.1	4.5
Clc1ccc(OCc2cn3cccnc3n2)c2ncccc12	-5.3	-3.5	18.5	-0.7	-3.9	10.6*
CCOc1ccccc1CN1C(=O)c2ccccc2C1C(=O)NC(C)CC (configuration not stated)	84.4*	-1.3	12.5	3.9	1.0	-2.1
COc1ccc(C(=O)C[n+]2cccc(Br)c2)cc1	/	/	7.4	/	/	0.2
COc1ccccc1C(=O)Nc1ccc(N2CCN(S(C)(=O)=O)CC2)cc1	56.1*	-2.2	-8.3	-3.6	2.7	-2.0
O=C1OC(c2ccccc2)=N/C1=C\C=C\c1ccco1	-7.7	-5.2	60.2	-3.1	2.6	-1.6
Oc1ccccc1Nc1ccccn1	/	1.1	-4.9	/	/	-2.4
SMILES	L major viab	Rad51 HR inh	CHOP inh	PKD1 inh	Arbovirus anti	Wee1 degr inh
CCOC(=O)C1CC(c2ccc(Cl)cc2)=NNC1=O (configuration not stated)	-0.1	0.1	23.4	5.3	5.2	0.3
O=C(NCCCl)Nc1cccnc1Cl	-7.2	-1.4	-1.0	1.0	10.8	-0.9
Cc1cc(C)c(NC(=O)Cn2nnc(C(=O)NCc3cccs3)c2N)c(C)c1	-5.7	-13.7	84.9*	-5.2	-7.0	0.1
CC(C)(C)NCC(O)(c1ccc(Cl)cc1)c1ccc(Cl)cc1	23.9	6.4	-8.8	1.0	-24.3	-0.6
Cc1nn(C)c(C)c1NC(=O)CSc1nc(Cc2ccccc2)nc2c1cnn2-c1ccccc1	4.1	5.4	/	-7.4	/	-0.5
CCOc1cc(/C=C2/SC(=S)N(C)C2=O)ccc1Oc1ccc([N+](=O)[O-])cc1[N+](=O)[O-]	63.0*	-10.7	20.8	-1.3	-3.5	-2.7

Assay outcomes: PubChem, several laboratories
